In ChEMBL document CHEMBL1157852, “Modulation of doxorubicin activity in cancer cells by conjugation with fatty acyl and terpenyl hydrazones” (Eur J Med Chem, 2010):
pIC50: −log10 of the molar value. Calls of active or inactive are those of the source. The calls are words filed in the database; no cut-off is given here.

Tests used:
HL-60 [1] = test: Induction of apoptosis in human HL60 cells assessed as appearance of intact mitochondria in cytosol at 5 uM after 6 hrs using JC1 dye relative to control; type: functional
How it was run: (§1)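 Mitochondrial membrane potential measured with JC-1. Cells exposed to 5 µM compound for 6 or 18 h, pelleted at 400 g, stained with 0.2× JC-1 at 37 °C for 15 min (HL-60) or 35 min (518A2), washed and resuspended in PBS. Red fluorescence (ex 585/em 590 nm) and green (ex 510/em 527 nm) read; red/green ratio relative to untreated controls (100%). Mean ± SD, four independent experiments.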

518A2 [2] = test: Induction of apoptosis in human 518A2 cells assessed as appearance of intact mitochondria in cytosol at 5 uM after 18 hrs using JC1 dye relative to control; type: functional; how it was run: as §1
518A2 [3] = test: Induction of apoptosis in human 518A2 cells assessed as increase of caspase 8 activity at 5 uM measured up to 12 hrs by luminometric assay; type: functional, cell-based
How it was run: (§2)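 HL-60 and 518A2 cells treated with 5 µM compound and sampled at intervals from 1 to 24 h. Lysed in 50 mM Tris-HCl pH 7.4, 150 mM NaCl, 1% Triton X-100 with protease inhibitors for 15 min at 4 °C, spun at 800 g. Protein measured by Bradford. Caspase-3/7, -8 and -9 activities read with luminogenic peptide substrates; reported as relative luminescence.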

518A2 [4] = test: Induction of apoptosis in human 518A2 cells assessed as increase of caspase 3 activity at 5 uM measured up to 12 hrs by luminometric assay; type: functional, cell-based; how it was run: as §2
HL-60 [5] = test: Induction of apoptosis in human HL60 cells assessed as increase of caspase 8 activity at 5 uM after 4 to 24 hrs by luminometric assay; type: functional, cell-based; how it was run: as §2
[6] = Cytotoxicity against human vinblastine-resistant KBV1 cells after 24 hrs by MTT assay; type: functional, cell-based; settings: KB-V1, 24 h
How it was run: (§3)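 MTT assay. Cells seeded and cultured 24 h, then exposed to compound for 24, 48 or 72 h. MTT added to a final 0.05% (HL-60, 518A2) or 0.1% (KB-V1, MCF-7) for 2 h. Formazan dissolved in 10% SDS/DMSO with 0.6% acetic acid; absorbance read at 570 nm against 630 nm background. Viability taken relative to untreated controls (100%). IC50 from concentration-response curves, mean ± SD of four independent experiments.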

HL-60 [7] = test: Cytotoxicity against human HL60 cells assessed as increase in ROS production at 5 uM after 72 hrs by NBT reduction assay relative to control; type: functional
How it was run: (§4)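 NBT assay. HL-60 cells (0.5×10⁶/mL) or trypsinised 518A2 cells (5×10⁴/mL) pre-incubated 24 h at 37 °C, then given compound at a final 5 µM for 24 or 72 h. Medium removed; cells incubated with 0.1% NBT for 1 h (HL-60) or 4 h (518A2). Diformazan dissolved in 2 M KOH/DMSO; A630 read against 405 nm. Given as % of untreated controls; double quadruplicates.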

HL-60 [8] = test: Cytotoxicity against human HL60 cells after 48 hrs by MTT assay; type: functional, cell-based; settings: HL-60, 48 h; how it was run: as §3
MCF7 [9] = test: Cytotoxicity against human topotecan-resistant MCF7 cells after 48 hrs by MTT assay; type: functional, cell-based; settings: MCF7, 48 h; how it was run: as §3
518A2 [10] = test: Induction of apoptosis in human 518A2 cells assessed as increase of caspase 9 activity at 5 uM after 8 to 12 hrs by luminometric assay; type: functional, cell-based; how it was run: as §2
MCF7 [11] = test: Cytotoxicity against human topotecan-resistant MCF7 cells after 72 hrs by MTT assay; type: functional, cell-based; settings: MCF7, 72 h; how it was run: as §3
MCF7 [12] = test: Cytotoxicity against human topotecan-resistant MCF7 cells after 24 hrs by MTT assay; type: functional, cell-based; settings: MCF7, 24 h; how it was run: as §3
HL-60 [13] = test: Induction of apoptosis in human HL60 cells assessed as increase of caspase 9 activity at 5 uM after 8 hrs by luminometric assay; type: functional, cell-based
How it was run: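 HL-60 leukaemia cells were treated with test compound and sampled at intervals from 1 to 24 h. Protein was measured by Bradford. Caspase-9 (Caspase-Glo 8 for line 1) was read from a luminogenic peptide substrate as relative luminescence.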

[14] = Ratio of compound IC50 to doxorubicin IC50 for human doxorubicin-resistant KBV1 cells; type: functional
[15] = Cytotoxicity against human 518A2 cells after 24 hrs by MTT assay; type: functional, cell-based; settings: 518A2, 24 h; how it was run: as §3
518A2 [16] = test: Induction of apoptosis in human 518A2 cells assessed as appearance of intact mitochondria in cytosol at 5 uM after 6 hrs using JC1 dye relative to control; type: functional; how it was run: as §1
HL-60 [17] = test: Cytotoxicity against human HL60 cells after 72 hrs by MTT assay; type: functional, cell-based; settings: HL-60, 72 h; how it was run: as §3
[18] = Cytotoxicity against human vinblastine-resistant KBV1 cells after 72 hrs by MTT assay in presence of 24 mM ABC transporter inhibitor verapamil hydrochloride; type: functional, cell-based; settings: KB-V1, 72 h, in the assay text read “24 uM” for “24 mM”
How it was run: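 MTT viability assay on P-gp-overexpressing KB-V1/Vbl cells with 24 µM verapamil hydrochloride added before the compound; 72 h exposure. Formazan read at 570/630 nm relative to untreated controls. IC50 from concentration-response curves, mean ± SD of four independent experiments.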

MCF7 [19] = test: Cytotoxicity against human topotecan-resistant MCF7 cells after 72 hrs by MTT assay in presence of […] BCRP inhibitor fumitremorgin C; type: functional, cell-based; settings: MCF7, 72 h
How it was run: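 MCF-7/Topo cells grown in E-MEM with 2.2 g/L NaHCO₃, 110 mg/L sodium pyruvate and 5% FCS. Cells were seeded, cultured 24 h, given fumitremorgin C, then exposed to compound for 72 h. MTT was added (final 0.1%) for 2 h, medium discarded, and formazan dissolved in 10% SDS/DMSO with 0.6% acetic acid. A570 (630 background) read versus untreated controls; IC50 from concentration-response curves; four independent experiments, mean ± SD.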

HL-60 [20] = test: Cytotoxicity against human HL60 cells after 24 hrs by MTT assay; type: functional, cell-based; settings: HL-60, 24 h; how it was run: as §3
[21] = Cytotoxicity against human 518A2 cells after 72 hrs by MTT assay; type: functional, cell-based; settings: 518A2, 72 h; how it was run: as §3
Nucleic Acid = test: Binding affinity to Escherichia coli pBR322 DNA assessed as effect on DNA electrophoretic mobility at 5 to 25 uM after 24 hrs; type: nucleic-acid assay
How it was run: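 pBR322 plasmid DNA from a TE stock incubated with compound at 0, 5, 10 and 25 µM, in the dark at 37 °C for 24 h. Samples run on 1% agarose gel in 0.5× TBE for 4 h at 66 V. Read-out: shifts in mobility of the open circular and covalently closed circular forms.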

HL-60 [22] = test: Cytotoxicity against human HL60 cells assessed as increase in ROS production at 5 uM after 24 hrs by NBT reduction assay relative to control; type: functional; how it was run: as §4
HL-60 [23] = test: Induction of apoptosis in human HL60 cells assessed as increase of caspase 3 activity at 5 uM after 4 hrs by luminometric assay; type: functional, cell-based; how it was run: as §2
[24] = Cytotoxicity against human vinblastine-resistant KBV1 cells after 48 hrs by MTT assay; type: functional, cell-based; settings: KB-V1, 48 h; how it was run: as §3
HL-60 [25] = test: Induction of apoptosis in human HL60 cells assessed as increase of ratio of Bax to Bcl-2 mRNA expression at 5 uM after 6 to 18 hrs by RT-PCR analysis; type: functional, cell-based
How it was run: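 Real-time PCR of bax and bcl-2 mRNA in HL-60 cells after 6 h and 18 h exposure to test compound. Each gene was normalised to GAPDH, and the bax/bcl-2 expression ratio was reported.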

Activity (Nucleic Acid): Active
Compound: COc1cccc2c1C(=O)c1c(O)c3c(c(O)c1C2=O)C[C@@](O)(/C(CO)=N/NC(=O)CCCCCCCCCCC(=O)O[C@@H]1C[C@H](C)CC[C@H]1C(C)C)C[C@@H]3O[C@H]1C[C@H](N)[C@H](O)[C@H](C)O1.Cl
Activity (HL-60 [1]): 90%
Activity (518A2 [2]): 71%
Activity (518A2 [3]): inactive
Activity (518A2 [4]): inactive
Activity (HL-60 [5]): Active
pIC50 [6]: 4.52
Activity (HL-60 [7]): 5.9%
pIC50 (HL-60 [8]): 6.60
pIC50 (MCF7 [9]): 5.59
Activity (518A2 [10]): Active
pIC50 (MCF7 [11]): 5.59
pIC50 (MCF7 [12]): 5.15
Activity (HL-60 [13]): Active
Ratio IC50 [14]: 1.6
pIC50 [15]: 6.64
Activity (518A2 [16]): 108%
pIC50 (HL-60 [17]): 6.96
pIC50 [18]: 6.17
pIC50 (MCF7 [19]): 7.05
pIC50 (HL-60 [20]): 6.52
pIC50 [21]: 7.22
Activity (HL-60 [22]): 3.8%
Activity (HL-60 [23]): Active
pIC50 [24]: 4.77
Activity (HL-60 [25]): Active
